Test results reported in ChEMBL document CHEMBL1122323 (J Med Chem, 1983).
Active and inactive are the calls of the source. The calls are words filed in the database; no cut-off is given here.

What was measured:
Rattus norvegicus [1] = species on record: Rattus norvegicus; experiment: Inhibition of conditioned avoidance response (CAR) in fasted male Sprague-Dawley rats.; format: functional
Outline: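 Rats trained to climb or hurdle a barrier in a shuttle box within 30 s. Training was 11 trials at 3-min intervals on day 1, then one foot-shock reinforcement and two trials daily for 9 days. On day 10, groups of 5-10 rats were given drug or vehicle by oral gavage and tested.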

Rattus norvegicus [2] = species on record: Rattus norvegicus; experiment: Induction of catalepsy in nonfasted, male Sprague-Dawley rats (dose that produced catalepsy in 50% of the animals); value may range from 58.7 to 141.5; format: functional
[3] = molecular target: T1, Adrenergic receptor alpha-1 (Rattus norvegicus, UniProt P15823+P23944+P43140); experiment: Inhibition of [3H]WB-4101 binding to alpha-1-adrenergic receptor from rat cerebral cortex membranes; format: cell membranes, Membrane
T1 sequence (P15823 whole entry): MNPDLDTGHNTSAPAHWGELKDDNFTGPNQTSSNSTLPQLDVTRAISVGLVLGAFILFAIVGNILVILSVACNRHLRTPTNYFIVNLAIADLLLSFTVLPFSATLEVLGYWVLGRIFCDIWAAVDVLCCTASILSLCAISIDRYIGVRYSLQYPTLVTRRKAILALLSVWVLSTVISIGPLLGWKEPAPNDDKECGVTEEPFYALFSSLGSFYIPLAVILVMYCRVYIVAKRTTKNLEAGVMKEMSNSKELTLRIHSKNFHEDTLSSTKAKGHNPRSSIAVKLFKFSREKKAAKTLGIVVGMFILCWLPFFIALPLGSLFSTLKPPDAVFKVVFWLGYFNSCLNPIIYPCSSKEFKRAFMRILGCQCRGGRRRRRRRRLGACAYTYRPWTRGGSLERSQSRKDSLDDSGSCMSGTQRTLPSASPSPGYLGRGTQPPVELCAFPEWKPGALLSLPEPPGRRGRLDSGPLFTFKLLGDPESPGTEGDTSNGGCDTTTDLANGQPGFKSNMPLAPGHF
T1 sequence (P23944 whole entry): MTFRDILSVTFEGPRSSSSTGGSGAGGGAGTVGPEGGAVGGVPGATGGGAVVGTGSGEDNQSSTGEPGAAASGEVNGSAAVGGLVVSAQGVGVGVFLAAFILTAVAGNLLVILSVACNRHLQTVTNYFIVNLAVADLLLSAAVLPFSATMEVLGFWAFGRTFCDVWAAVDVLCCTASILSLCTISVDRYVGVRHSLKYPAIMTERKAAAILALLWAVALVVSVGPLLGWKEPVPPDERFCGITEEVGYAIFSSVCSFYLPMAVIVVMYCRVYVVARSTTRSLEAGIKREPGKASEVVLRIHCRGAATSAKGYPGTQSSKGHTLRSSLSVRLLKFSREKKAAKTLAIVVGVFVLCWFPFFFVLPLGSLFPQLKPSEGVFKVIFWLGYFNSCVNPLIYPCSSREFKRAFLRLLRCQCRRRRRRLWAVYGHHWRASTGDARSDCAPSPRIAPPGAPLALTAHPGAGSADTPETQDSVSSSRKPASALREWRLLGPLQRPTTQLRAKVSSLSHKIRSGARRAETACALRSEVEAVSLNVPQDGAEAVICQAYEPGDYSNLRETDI
T1 sequence (P43140 whole entry): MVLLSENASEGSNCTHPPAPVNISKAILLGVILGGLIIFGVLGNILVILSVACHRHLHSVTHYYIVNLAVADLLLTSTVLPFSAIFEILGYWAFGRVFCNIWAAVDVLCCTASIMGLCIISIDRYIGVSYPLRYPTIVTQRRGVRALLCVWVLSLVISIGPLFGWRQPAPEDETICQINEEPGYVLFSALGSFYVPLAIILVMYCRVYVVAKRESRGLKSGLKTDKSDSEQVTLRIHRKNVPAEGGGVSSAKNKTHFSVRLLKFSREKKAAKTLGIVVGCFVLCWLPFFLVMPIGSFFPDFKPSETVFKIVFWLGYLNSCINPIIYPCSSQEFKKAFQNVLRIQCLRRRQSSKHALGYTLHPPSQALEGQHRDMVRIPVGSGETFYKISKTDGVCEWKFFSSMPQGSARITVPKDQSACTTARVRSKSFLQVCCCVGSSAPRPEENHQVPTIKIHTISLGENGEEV

Rattus norvegicus [4] = species on record: Rattus norvegicus; experiment: Inhibition of apomorphine induced stereotypy in nonfasted male Sprague-Dawley rats; inactive; format: functional, organism-based
Rattus norvegicus [5] = species on record: Rattus norvegicus; experiment: Inhibition of apomorphine induced stereotypy in nonfasted male Sprague-Dawley rats; format: functional
Outline: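 Groups of 10 nonfasted male Sprague–Dawley rats got test drug by oral gavage. At the previously determined time of peak effect they were challenged with apomorphine 0.5 mg/kg sc and watched for 30 min in individual cages for sniffing, licking, rearing and biting. Inhibition meant all of these were blocked for the full 30 min. ED50 was taken by Berkson's method.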

Rattus norvegicus [6] = species on record: Rattus norvegicus; experiment: Induction of catalepsy in nonfasted, male Sprague-Dawley rats (dose that produced catalepsy in 50% of the animals); value may range from 27.5 to 74.3; format: functional
Rattus norvegicus [7] = species on record: Rattus norvegicus; experiment: Induction of catalepsy in nonfasted, male Sprague-Dawley rats (dose that produced catalepsy in 50% of the animals); value may range from 77.0 to 151.3; format: functional
Rattus norvegicus [8] = species on record: Rattus norvegicus; experiment: Induction of catalepsy in nonfasted, male Sprague-Dawley rats (dose that produced catalepsy in 50% of the animals); value may range from 69.6 to 172.9; format: functional

Row | IC50 [3] | Compound | ED50 (Rattus norvegicus [1]) | also measured
1 |  | N#Cc1cccnc1N1CCN(CCN2C(=O)CC3(CCCC3)CC2=O)CC1 | > 100 mg/kg | 
2 |  | O=C1CC2(CCCC2)CC(=O)N1CCCCN1CCN(c2ccccc2F)CC1 | 37.1 mg/kg | ED50 (Rattus norvegicus [2]): 91.1 mg/kg
3 | 0.15 µM | O=C1CC2(CCCC2)CC(=O)N1CCCN1CCN(c2cccc(Cl)c2)CC1 | 28.2 mg/kg | 
4 |  | CC1(C)CC(=O)N(CCCCN2CCN(c3ncccn3)CC2)C(=O)C1 [GEPIRONE] | 52.5 mg/kg | NA (Rattus norvegicus [4]): inactive
5 | > 1 µM | COc1ccccc1N1CCN(CCN2C(=O)CC3(CCCCCCC3)C2=O)CC1 | 69.9 mg/kg | 
6 | 0.36 µM | N#Cc1cccnc1N1CCN(CCCCN2C(=O)CC3(CCCC3)CC2=O)CC1 | 45 mg/kg | ED50 (Rattus norvegicus [5]): 36.6 mg/kg
7 | 0.044 µM | Cc1ccccc1N1CCN(CCCCN2C(=O)CC3(CCCC3)CC2=O)CC1 | ~100 mg/kg | 
8 |  | O=C1C2C3C=CC(CC3)C2C(=O)N1CCCCN1CCN(c2ncccn2)CC1 (centres undefined) | > 100 mg/kg | 
9 |  | O=C1CC2(CCCC2)CC(=O)N1CCN1CCN(c2ccccc2)CC1 | > 100 mg/kg | 
10 |  | O=C1CC2(CCCC2)CC(=O)N1CCCCCN1CCN(c2ncccn2)CC1 | > 100 mg/kg | 
11 | 0.895 µM | COc1ccccc1N1CCN(CCN2C(=O)CC(C)(C)CC2=O)CC1 | 91.2 mg/kg | 
12 | 0.48 µM | COc1ccccc1N1CCN(CCN2C(=O)CCC(C)(C)C2=O)CC1 | 55.3 mg/kg | 
13 | 0.065 µM | COc1cccnc1N1CCN(CCCCN2C(=O)CC3(CCCC3)CC2=O)CC1 | 55.2 mg/kg | 
14 | > 1 µM | O=C1CC2(CCCCC2)C(=O)N1CCCCN1CCN(c2ncccn2)CC1 | 58.4 mg/kg | 
15 | 0.275 µM | O=C1CC2(CCCC2)CC(=O)N1CCCCN1CCN(c2ccccn2)CC1 | 34 mg/kg | 
16 |  | O=C1CC2(CCCC2)CC(=O)N1CCN1CCN(c2cccc(Cl)c2)CC1 | > 100 mg/kg | 
17 | > 1 µM | Cc1ccnc(N2CCN(CCCCN3C(=O)CC4(CCCC4)CC3=O)CC2)n1 | 52.4 mg/kg | 
18 |  | CSc1ccc2c(c1)N(CCC1CCCCN1C)c1ccccc1S2 (centres undefined) [THIORIDAZINE] | 126 mg/kg | ED50 (Rattus norvegicus [6]): 45.2 mg/kg

Row | IC50 [3] | Compound | ED50 (Rattus norvegicus [1]) | also measured
19 | 0.023 µM | O=C1CC2(CCCC2)CC(=O)N1CCCCN1CCN(c2cccc(Cl)c2)CC1 | 27.6 mg/kg | 
20 |  | O=C1CC2(CCCC2)CC(=O)N1CCCCN1CCN(c2ncccn2)CC1 [BUSPIRONE] |  | ED50 (Rattus norvegicus [5]): 28 mg/kg
21 |  | COc1ccccc1N1CCN(CCN2C(=O)C(C)CC(C)C2=O)CC1 (centres undefined) | > 100 mg/kg | 
22 |  | CN1CCN(C2=Nc3cc(Cl)ccc3Nc3ccccc32)CC1 [CLOZAPINE] | 24.1 mg/kg | 
23 | 0.019 µM | COc1ccccc1N1CCN(CCCN2C(=O)CC3(CCCC3)CC2=O)CC1 | 24.1 mg/kg | 
24 | 0.82 µM | O=C1CCC2(CCCC2)CC(=O)N1CCCCN1CCN(c2ncccn2)CC1 | > 50 mg/kg | 
25 | 0.68 µM | CC12CC1(C)C(=O)N(CCCCN1CCN(c3ncccn3)CC1)C2=O (centres undefined) | 91.6 mg/kg | 
26 |  | N#Cc1cccnc1N1CCN(CCCN2C(=O)CC3(CCCC3)CC2=O)CC1 | > 100 mg/kg | 
27 |  | O=C1CC2(CCCC2)CC(=O)N1CCCCN1CCN(c2ccccc2)CC1 | 30.7 mg/kg | ED50 (Rattus norvegicus [7]): 108 mg/kg
28 | 0.013 µM | COc1ccccc1N1CCN(CCCCN2C(=O)CC3(CCCC3)CC2=O)CC1 | 20.5 mg/kg | 
29 | > 1 µM | O=C1CC2(CCCCCC2)C(=O)N1CCCCN1CCN(c2ncccn2)CC1 | 51.5 mg/kg | 
30 |  | O=C1CC2(CCCC2)CC(=O)N1CCCN1CCN(c2ncccn2)CC1 | > 100 mg/kg | 
31 |  | COc1ccccc1N1CCN(CCN2C(=O)CC3(CCCC3)CC2=O)CC1 [BMY-7378] | 52.1 mg/kg | 
32 | 0.11 µM | O=C1CC2(CCCC2)CC(=O)N1CCCCN1CCN(c2ccccc2[N+](=O)[O-])CC1 | 48.8 mg/kg | 
33 | 0.24 µM | COc1ccccc1N1CCN(CCN2C(=O)CC3(CCCCC3)C2=O)CC1 | 50 mg/kg | 
34 |  | O=C1CC2(CCCC2)CC(=O)N1CCCCN1CCN(c2ccccc2Cl)CC1 | 77.8 mg/kg | ED50 (Rattus norvegicus [8]): 109 mg/kg
35 |  | O=C(CCCN1CCC(O)(c2ccc(Cl)cc2)CC1)c1ccc(F)cc1 [HALOPERIDOL] | 2.8 mg/kg | 
